Screening results from PubChem BioAssay.
FGF22 binding: binders of recombinant human FGF22 by thermal shift | Q9HCT0 | SYPRO orange fluorescence; percent of sucrose octasulfate shift, DMSO zero | activity (Tm shift, normalised), % at 9.99 µM | 340,000 compounds, 1.5% hits;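 active = mean Tm shift, scaled 0 neutral to 100 positive control, at about 1.3% or above, every replicate too, limit read from the data; inconclusive = no clear call, values can overlap the other calls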
S100A4 inh HTS: S100A4-myosin IIA interaction inhibition; S100A4/TAMRA-MyoIIA peptide fluorescence polarization; inhibition, % at 10.7 µM; 360,000 compounds, 0.14% hits; AID 652163;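 active = mean inhibition of at least 70% across replicates, with every replicate also reaching that level; inconclusive = mean inhibition reaches 70% but some replicates fall short; inactive = mean inhibition below 70%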
Target sequence (P26447 whole entry, looked up): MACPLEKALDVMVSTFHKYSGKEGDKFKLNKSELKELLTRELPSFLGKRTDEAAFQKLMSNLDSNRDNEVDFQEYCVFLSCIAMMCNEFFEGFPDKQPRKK
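incubation = readout 5 min after mixing, signal stable up to 60 min | system = S100A4 monomer protein | buffer or medium = HEPES pH 7.2 with CaCl2, KCl, NaCl, DTT, Triton | benchmarks = neutral control DMSO, positive control TFP | also added = fluorescent myosin IIA peptide, 5 nM | compound dosing = one concentration per compound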
CFTR F508del cor: CFTR F508del correction in bronchial cells; CFBE cells, YFP halide quenching; stimulated with forskolin plus potentiator P3; % fluorescence drop versus neutral controls; 350,000 compounds, 0.36% hits; activity (quench increase), % at 7.58 µM; AID 720511;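 active = mean added fluorescence quench of at least 8% versus neutral control, with both replicates also reaching 8%; inconclusive = only one of the mean or replicate conditions met; inactive = mean below 8% and not both replicates reaching 8%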;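 also: cells transiently co-express mutant CFTR-F508del with the halide-sensitive YFP; corrector assay measuring rescue of mutant channel to the surface after 24 h compound exposure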
E-sel inducer: E-selectin induction on HUVECs; HUVEC E-selectin immunofluorescence imaging; normalized: neutral wells 0, TNF-alpha wells 100; activation, % at 7.58 µM; 260,000 compounds, 0.37% hits;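 active = mean E-selectin-positive cell signal at least 10% of the positive control, reached in at least 60% of replicates, without over 20% cell loss; inconclusive = no rule given, readout overlaps actives, possibly toxicity-flagged; inactive = the rest, including those meeting only one limit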
Target sequence (P16581 whole entry, looked up): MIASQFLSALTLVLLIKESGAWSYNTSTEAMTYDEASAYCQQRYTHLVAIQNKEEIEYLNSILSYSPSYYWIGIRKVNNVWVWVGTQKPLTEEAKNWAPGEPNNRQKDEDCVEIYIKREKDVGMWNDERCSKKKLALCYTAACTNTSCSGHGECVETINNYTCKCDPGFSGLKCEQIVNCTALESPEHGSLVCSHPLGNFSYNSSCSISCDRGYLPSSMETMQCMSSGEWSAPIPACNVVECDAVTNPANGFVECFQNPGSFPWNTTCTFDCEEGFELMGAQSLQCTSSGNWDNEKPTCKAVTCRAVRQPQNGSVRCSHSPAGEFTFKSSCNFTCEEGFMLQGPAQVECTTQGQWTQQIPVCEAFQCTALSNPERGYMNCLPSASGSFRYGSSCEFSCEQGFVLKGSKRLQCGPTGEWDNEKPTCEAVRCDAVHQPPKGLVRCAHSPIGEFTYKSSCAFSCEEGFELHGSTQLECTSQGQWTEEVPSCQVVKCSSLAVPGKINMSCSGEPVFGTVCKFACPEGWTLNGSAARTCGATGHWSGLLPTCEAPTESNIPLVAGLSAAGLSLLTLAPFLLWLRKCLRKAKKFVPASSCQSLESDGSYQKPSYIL
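System: HUVEC, human umbilical vein endothelial cells; quantity: 3,000 cells/well; buffer or medium: EGM-2 medium, gelatin-coated wells; dosing: single-point compound dose; detection: immunofluorescence imaging; evaluation: % PE-positive cells; benchmarks: TNF-alpha, DMSO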
Env fusion inh: HIV envelope-mediated fusion inhibition. inhibition, % at 12.3 µM. HeLa-JRFL Env/CEM21 cell fusion, luciferase. 360,000 compounds, 1.1% hits;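 active = mean replicate inhibition score of at least 50 and every replicate individually at or above 50; inconclusive = only one of the two criteria met; inactive = mean below 50 and not all replicates reaching 50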
A number is an active result; – = inactive; ? = inconclusive; · = not tested or not shown; + = active, no number; [ ] = remark or other dose. Rows were chosen to be rich in hits. Some 2.7% of all compounds tested hit in one or more screens of this group.

SMILES	FGF22 binding	S100A4 inh HTS	CFTR F508del cor	E-sel inducer	Env fusion inh
COCCOC(=O)C1=C(C)NC(=S)NC1c1cccs1 (stereo not given)	43.4	–	–	–	–
CN1CCN(C2CN(Cc3cn(Cc4ccccc4C(F)(F)F)nn3)S(=O)(=O)C2)CC1 (stereo not given)	–	–	–	–	·
CCN(CC)CCCNC(=O)c1cc2c(=O)n(CC)c3ccccc3c2s1	–	–	–	–	–
C/C(=N\NC(=O)CSc1nc2ccccc2[nH]1)c1ccncc1	43	–	–	·	–
CCOc1ccccc1OCC(=O)NCCc1ccc(S(N)(=O)=O)cc1	43	–	–	–	–
COc1ccc2c3c(n(C)c2c1)[C@H](CO)N(Cc1ccncc1)CC31CCN(C(=O)C2CC2)CC1	–	·	–	–	·
C[C@H]1CN([C@@H](C)CO)C(=O)c2cc(-c3ccccc3)cnc2O[C@@H]1CN(C)C(=O)C1CCCCC1	–	–	–	–	·
CN(C)c1nc(OCCOC(=O)Nc2ccc(Cl)cc2Cl)nc(N(C)C)n1	–	–	–	·	·
CC(NNC(=S)N1CCN(c2ccccn2)CC1)c1nccc2ccccc12 (stereo not given)	–	–	–	–	–
C[C@H](CO)N1C[C@H](C)[C@H](CN(C)C(=O)c2cccc(F)c2)Oc2ncc(-c3cccnc3)cc2C1=O	–	–	–	–	–
O=C(Cc1ccccc1)N1CC[C@H]2[C@H](CO)Nc3ccc(C4=CCCCC4)cc3[C@H]21	·	·	–	–	–
COc1ccc(-c2csc(-c3ccccc3)n2)c(OC)c1	43.1	–	–	–	–
O=C(COC(=O)COc1ccccc1F)NCCc1ccc(F)cc1	–	–	9.1	–	–
CCN(CC)S(=O)(=O)c1ccc(NC2c3ccccc3C(=O)N2Cc2ccc3c(c2)OCO3)cc1 (stereo not given)	–	–	–	–	67
C=CCN1C(=O)/C(=C2/Sc3ccc(OC)cc3N2C)SC1=NCc1ccccc1	–	–	–	–	–
CCC1CCCCN1S(=O)(=O)c1ccc(C(=O)Nc2nnc(C3CC3)o2)cc1 (stereo not given)	–	–	–	–	–
COC(=O)[C@@H]1[C@@H](CO)[C@@H]2Cn3c(ccc(-c4cccnc4)c3=O)[C@@H]2N1Cc1cccc(F)c1	–	–	·	–	?
C[C@H]1CN([C@@H](C)CO)S(=O)(=O)c2ccc(Br)cc2O[C@H]1CN(C)S(=O)(=O)c1ccc(F)cc1	–	–	·	–	63[16.7 µM]
CCC1=NN2C(=N)/C(=C\c3cccn3-c3ccc(Cl)cc3)C(=O)N=C2S1	47	–	–	·	–
CCC(=O)Nc1ccc2c(c1)OC[C@H](C)N(Cc1ccccc1C(=O)O)C[C@H](C)[C@@H](OC)CN(C)C2=O	–	90.3	–	–	·
Cc1ccc(C(=O)N2CCN(c3ccc(NC(=O)c4ccc5c(c4)OCCO5)cc3)CC2)cc1	–	–	–	–	65
COc1ccc(S(=O)(=O)Nc2ccc3c(c2)C(=O)N([C@@H](C)CO)C[C@H](C)[C@@H](CN(C)C(=O)Nc2c(C)noc2C)OCCCC[C@@H](C)O3)cc1	–	–	–	–	–
COc1ccccc1-c1cn(CC[C@H]2CC[C@@H](NC(=O)C3CCOCC3)[C@H](CO)O2)nn1	–	–	–	–	–
COc1ccc2c(c1)sc(N)[n+]2Cc1cc(C)cc2cccnc12	–	–	11	–	–
CC(C)Oc1ccc(C(=O)Nc2nc3ccccc3[nH]2)cc1	–	–	–	·	57
SMILES	FGF22 binding	S100A4 inh HTS	CFTR F508del cor	E-sel inducer	Env fusion inh
O=C(NCc1ccccc1)NC(O)C(Cl)(Cl)Cl (stereo not given)	43.8	–	–	–	–
CO[C@@H]1CN(C)C(=O)c2cc(NC(=O)c3cc(C)on3)ccc2OC[C@@H](C)N(C(=O)C2CC2)C[C@@H]1C	–	–	–	–	·
Cc1ccc(S(=O)(=O)N(C)C[C@@H]2Oc3ccc(NC(=O)Nc4ccc5c(c4)OCO5)cc3C(=O)N([C@H](C)CO)C[C@@H]2C)cc1	–	–	–	–	60[16.7 µM]
C[C@@H]1CN([C@@H](C)CO)C(=O)Cc2cc(NS(=O)(=O)c3cccs3)ccc2O[C@H]1CN(C)C(=O)Nc1cccc2ccccc12	–	·	–	–	–
CC(C)C#Cc1ccc([C@H]2[C@@H](CO)N(C(=O)c3cccc(F)c3)[C@H]2C#N)cc1	–	109	–	–	·
COc1cc2sc(-c3ccccc3OC)c(-c3ccc(O)cc3)c2cc1OC	–	–	–	–	–
C[C@H](CO)N1C[C@H](C)[C@H](CN(C)Cc2ccncc2)Oc2ccc(NC(=O)Cc3ccccc3)cc2C1=O	–	–	–	–	–
Cn1c(NCc2ccccc2F)nc2cc(-c3ccsc3)sc2c1=O	–	–	8.1	–	–
CCN(C(=O)COC(=O)/C=C/c1c(C)nn(-c2ccccc2)c1C)c1c(N)n(Cc2ccccc2)c(=O)[nH]c1=O	–	–	10.1	–	–
CN1CCN(C(=O)[C@@H]2[C@@H](CO)[C@@H]3Cn4c(ccc(-c5cccnc5)c4=O)[C@@H]3N2CC2CC2)CC1	–	–	–	–	·
O=C(NC1CCCC1)N1CC2(C1)[C@@H](c1ccccc1)[C@@H](CO)N2CC1CCOCC1	–	–	–	–	·
Cc1ccc(S(=O)(=O)N2CCN(C(=O)CNC(=O)c3ccc(Cl)cc3)CC2)cc1	44	–	–	–	·
O=C(Cc1ccc(Br)cc1)NCc1ccccc1	–	–	20	·	–
CC1CCN(C(=O)c2ccc(S(=O)(=O)N3CCCCCC3)cc2)CC1	–	–	–	–	–
O=C(COC(=O)Cc1ccsc1)NCc1ccccc1	·	·	·	·	–
C[C@H]1CCCCO[C@@H](CN(C)S(=O)(=O)c2cccs2)[C@@H](C)CN([C@@H](C)CO)C(=O)c2cc(NS(=O)(=O)c3ccccc3)ccc2O1	·	–	–	–	62.5[16.7 µM]
COc1ccc(CNC(=O)N(C)C[C@H]2OCc3ccccc3-c3ccccc3C(=O)N([C@H](C)CO)C[C@H]2C)cc1	·	·	–	–	–
COCC#Cc1ccc2c(c1)O[C@@H](CN(C)C(=O)Nc1ccccc1F)[C@H](C)CN([C@@H](C)CO)S2(=O)=O	–	–	–	–	–
O=C(NCCOC(=O)Nc1cccc2ccccc12)OCc1ccccc1	–	–	–	–	–
O=C(C[C@H]1C=C[C@@H](NC(=O)Nc2ccccc2F)[C@@H](CO)O1)NCc1ccc(Cl)cc1	–	–	–	–	72[16.7 µM]
CC(C)CC#Cc1ccc2c(c1)O[C@@H](CN(C)S(=O)(=O)c1ccc(F)cc1)[C@H](C)CN([C@@H](C)CO)S2(=O)=O	–	–	–	–	60[16.7 µM]
CCN(CC)C(=O)C1=C(C)N(Cc2ccc(OC)cc2)C(=O)C(CC(=O)NCCCN(C)C)C1 (stereo not given)	44	–	–	–	–
CC1CCC(N2CCNCC2)CC1 (stereo not given)	44	–	–	·	–
Cc1noc(C)c1S(=O)(=O)N(C)C[C@H]1OCCCC[C@@H](C)Oc2ccc(NC(=O)Nc3ccc(C(F)(F)F)cc3)cc2C(=O)N([C@H](C)CO)C[C@@H]1C	–	–	–	–	–
CC(=O)Nc1cccc(Nc2nc(-c3ccccc3F)nc3ccccc23)c1	43.1	–	·	·	–
O=C(Cc1ccc(Nc2nc3ccc(Br)cc3[nH]2)cc1)NCCc1cccs1	–	–	–	–	61
C[C@@H]1CN([C@H](C)CO)C(=O)CCCn2cc(nn2)CO[C@@H]1CN(C)S(=O)(=O)c1ccc(C#N)cc1	–	–	–	–	·
